Measured values of several laboratories.
Each line is one published result; the experiments were not run side by side.
LRRK2: Leucine-rich repeat serine/threonine-protein kinase 2 (LRRK2, Homo sapiens, UniProt Q5S007)
LRRK2 G2019S: Leucine-rich repeat serine/threonine-protein kinase 2 (LRRK2, Homo sapiens, UniProt Q5S007, G2019S)

COCCOc1nc(-c2ccc(Cl)nc2)nc2c1CN(C(=O)c1ncn3ccccc13)CC2
remaining binding (LRRK2; cell-free assay; competition with immobilised ligand; 0.1 µM): 100%

COc1ccnn2ncc(-c3ccnc(N(C)C)n3)c12
remaining binding (LRRK2; binding; 1 µM): 56%

Nc1ncnc2occ(-c3ccc(NC(=O)Nc4cc(C(F)(F)F)ccc4F)cc3)c12
remaining signal (LRRK2 G2019S; cell-free assay; inhibitor; 20 µM): 12%

Cc1ccc(NC(=O)c2ccc(C)c(C(F)(F)F)c2)cc1C#Cc1nn(C2CCC(O)CC2)c2ncnc(N)c12 (centres unmarked)
remaining signal (LRRK2; cell-free assay; 10 µM): 15%

CC1CCCN1c1nccc(-c2cnn3ncccc23)n1 (centres unmarked)
remaining binding (LRRK2; binding; 1 µM): 100%

COc1cc(-c2cc(-c3ccc(N4CCNCC4)cc3)cnc2N)cc(OC)c1OC
inhibition (LRRK2; enzyme activity; inhibitor; 1 µM): 33%

O=C(O)[C@@H]1[C@@H](Cn2nnc3ccccc3c2=O)CC[C@H]1C(=O)c1ccc(OCCC2CCOCC2)cc1
remaining binding (LRRK2 G2019S; cell-free assay; competition with immobilised ligand; 1 µM): 100%

O=C1NC(=O)c2cc(Nc3ccc(F)cc3)c(Nc3ccc(F)cc3)cc21
remaining signal (LRRK2; cell-free assay; 0.5 µM): 99.8%

CC(C)(C)c1nc2c(s1)c1nc(N)ncc1c1ccc(NS(=O)(=O)c3c(F)cccc3F)c(F)c12
remaining activity (LRRK2; enzyme activity; inhibitor; radiometric; 1 µM): 93%

CN(C)C(=O)Cn1cc(-c2nc(C3(c4ccc(-c5cnc(N)nc5)cc4)CC3)no2)cn1
remaining binding (LRRK2; cell-free assay; competition with immobilised ligand; 1 µM): 100%

CCN(CC)CCNC(=O)c1c(C)[nH]c(/C=C2\C(=O)Nc3ccc(F)cc32)c1C
remaining signal (LRRK2; cell-free assay; 0.5 µM): 3.34%

CN(C)C1CCN(CC#Cc2nn(C3CCCC3)c3nc(NCc4ccccc4)ncc23)C1 (centres unmarked)
inhibition (LRRK2; enzyme activity; inhibitor; FRET; 10 µM): 7%

Cc1sc(C(=O)NC2COC2)cc1-n1cc(NC(=O)Nc2c(F)cccc2Cl)cn1
remaining activity (LRRK2; enzyme activity; inhibitor; 10 µM): 101%

Cc1c(C(=O)O)cc(-c2ccc(C3CCNCC3)cc2)c2ccc(-c3ccc(C(F)(F)F)cc3)cc12
remaining binding (LRRK2 G2019S; binding; competition with immobilised ligand; 1 µM): 100%

Cc1ccc(C(=O)Nc2ccc(CN3CCN(C)CC3)c(C(F)(F)F)c2)cc1C#Cc1cnc2cccnn12
remaining activity (LRRK2 G2019S; enzyme activity; inhibitor; 23.5 nM): 99%

O=C(Nc1cnc(Oc2ccc(F)cc2)nc1)N1CCc2ncccc2[C@@H]1c1ccc(F)cc1
remaining binding (LRRK2; cell-free assay; competition with immobilised ligand; 1 µM): 83%

Cc1cnn2ncc(-c3ccnc(N(C)C)n3)c2c1
remaining binding (LRRK2; binding; 1 µM): 47%

COc1cc2nccc(Oc3ccc(NC(=O)c4c5n(n(-c6ccc(F)cc6)c4=O)CCCC5)cc3)c2cc1OC
inhibition (LRRK2; enzyme activity; inhibitor; 0.1 µM): 0%

N[C@@H]1CCN(c2nccc(-c3cnn4ncccc34)n2)C1
remaining binding (LRRK2 G2019S; binding; 1 µM): 100%

CCc1ccccc1C(=O)Nc1n[nH]c2c(C)c(F)c(C3C(C#N)=C(C)N(C)C(C)=C3C#N)cc12
remaining binding (LRRK2 G2019S; cell-free assay; competition with immobilised ligand; 1 µM): 100%

O=C(Nc1cnn(-c2csc(C(=O)NC3COC3)c2)c1)Nc1c(F)cccc1Cl
remaining activity (LRRK2; enzyme activity; inhibitor; 5 µM): 91.3%

COc1cc(-c2cn(C3CCc4c(F)cccc4N(CC(F)(F)F)C3=O)nn2)ccc1-n1cnc(C)c1 (centres unmarked)
remaining binding (LRRK2 G2019S; cell-free assay; competition with immobilised ligand; 1 µM): 100%

Cc1ccc(NC(=O)c2ccc(CN3CCN(C)CC3)cc2)cc1Nc1nc(-c2cccnc2)cs1
remaining signal (LRRK2; cell-free assay; 0.5 µM): 107%

Cc1cc(NC(=O)c2cccc3cc(-c4cccc5[nH]nc(N)c45)ccc23)ccc1F
activity vs control (LRRK2; enzyme activity; inhibitor; 0.1 µM): 98%

COc1ccc2c(c1)O[C@@H](c1ccc(OC)c(OC)c1)C[C@H]2NC(=O)C1(c2ccc3c(c2)OC(F)(F)O3)CC1
remaining binding (LRRK2; cell-free assay; competition with immobilised ligand; 1 µM): 87%

C[C@@H]1CCN(c2nccc(-c3cnn4ncccc34)n2)C1
remaining binding (LRRK2; binding; 1 µM): 59%
